# Measurements from different studies.
# Lines come from different studies, so protocols differ.
# Organism: Salmonella enterica
SMILES,test,test system,conditions,endpoint,result
CC1=NN(CNc2c(O)c(S(=O)(=O)O)cc3ccccc23)C(=O)C1=NNn1c(-c2ccccc2)nc2ccccc2c1=O,"microbial growth, broth dilution",PARATYPHI,24 h,MIC,83.7 µM
CO[C@H]1O[C@H](COC(c2ccccc2)(c2ccccc2)c2ccccc2)[C@@H](OC(=O)c2ccc(C(C)(C)C)cc2)[C@H](OC(=O)c2ccc(C(C)(C)C)cc2)[C@H]1OC(=O)c1ccc(C(C)(C)C)cc1,"microbial killing, broth dilution",TYPHI,,MBC,16 µg/mL
CO[C@H]1/C=C/O[C@@]2(C)Oc3c(C)c(O)c4c(O)c(c(/C=N/N5CCN(C)CC5)c(O)c4c3C2=O)NC(=O)/C(C)=C\C=C\[C@H](C)[C@H](O)[C@@H](C)[C@@H](O)[C@@H](C)[C@H](OC(C)=O)[C@@H]1C,microbial growth,TYPHI,,IC50,0.12 µM
CO/N=C(\C(=O)N[C@@H]1C(=O)N2C(C(=O)O)=C(CSC(=O)c3ccco3)CS[C@H]12)c1csc(N)n1,microbial growth,CHOLERAESUIS,"20 h, pH 7",MIC,1 µg/mL
O=C1NN=C(N=Cc2ccccc2O)C1=NNn1c(-c2ccccc2)nc2ccccc2c1=O,"microbial growth, broth dilution",PARATYPHI,24 h,MIC,55.4 µM
CCCCCCCCCCCC(=O)OC[C@H]1O[C@@H](n2cc(C)c(=O)[nH]c2=O)C[C@@H]1O,"microbial killing, broth dilution",TYPHI,,MBC,8 µg/mL
COc1cc(Cc2cnc(N)nc2N)cc(OC)c1OC,microbial growth,CHOLERAESUIS,"20 h, pH 5.5",MIC,0.5 µg/mL
[H]/N=C(/N)N[C@H]1[C@H](O)[C@@H](O)[C@H](O[C@@H]2O[C@@H](C)[C@](O)(C=O)[C@H]2O[C@@H]2O[C@@H](CO)[C@H](O)[C@@H](O)[C@@H]2NC)[C@@H](N/C(N)=N\[H])[C@@H]1O,microbial growth,TYPHI,,IC50,8.1 µM
CC1=NN(CNc2ccccc2)C(=O)C1=NNn1c(-c2ccccc2)nc2ccccc2c1=O,"microbial growth, broth dilution",PARATYPHI,24 h,MIC,221 µM
CCn1cc(C(=O)O)c(=O)c2ccc(C)nc21,microbial growth,CHOLERAESUIS,"20 h, pH 7.2",MIC,4 µg/mL
CCCCCCCCCCCC(=O)OC[C@H]1O[C@@H](n2cc(C)c(=O)[nH]c2=O)C[C@@H]1OC(=O)c1ccc(C(C)(C)C)cc1,"microbial killing, broth dilution",TYPHI,,MBC,16 µg/mL
